Data published in ChEMBL document CHEMBL3259629, “Discovery and optimization of piperidyl-1,2,3-triazole ureas as potent, selective, and in vivo-active inhibitors of α/β-hydrolase domain containing 6 (ABHD6)” (J Med Chem, 2013).
Calls of active or inactive are those of the source. No cut-off for these calls is given here.

Legend:
[1] = target: T1, Fatty-acid amide hydrolase 1 (Mus musculus) (UniProt O08914); experiment: Inhibition of mouse brain FAAH at 10 uM after 30 mins by FP-rhodamine ABPP-based SDS-PAGE analysis relative to control
T1 sequence (whole entry): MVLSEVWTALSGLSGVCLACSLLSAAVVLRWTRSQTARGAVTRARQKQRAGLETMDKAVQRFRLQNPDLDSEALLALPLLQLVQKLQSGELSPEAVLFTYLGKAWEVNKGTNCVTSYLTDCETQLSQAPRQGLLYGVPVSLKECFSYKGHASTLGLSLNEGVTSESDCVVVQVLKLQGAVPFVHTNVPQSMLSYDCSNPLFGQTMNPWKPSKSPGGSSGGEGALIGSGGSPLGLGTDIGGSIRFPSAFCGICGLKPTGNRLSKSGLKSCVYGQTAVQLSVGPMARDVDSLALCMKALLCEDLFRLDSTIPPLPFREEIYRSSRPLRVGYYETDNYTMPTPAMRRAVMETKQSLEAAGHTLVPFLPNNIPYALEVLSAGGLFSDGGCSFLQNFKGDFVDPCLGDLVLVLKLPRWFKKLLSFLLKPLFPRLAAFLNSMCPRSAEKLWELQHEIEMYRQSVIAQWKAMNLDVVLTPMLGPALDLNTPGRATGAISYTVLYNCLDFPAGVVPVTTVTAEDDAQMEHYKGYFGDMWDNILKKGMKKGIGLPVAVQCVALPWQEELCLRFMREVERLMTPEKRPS

[2] = target: T2, Monoacylglycerol lipase ABHD6 (Mus musculus, UniProt Q8R2Y0); experiment: Inhibition of recombinant mouse ABHD6 expressed in HEK293T using 2-arachidonoylglycerol preincubated for 30 mins followed by substrate addition measured after 30 mins by LC-MS analysis
T2 sequence (Q8R2Y0 whole entry): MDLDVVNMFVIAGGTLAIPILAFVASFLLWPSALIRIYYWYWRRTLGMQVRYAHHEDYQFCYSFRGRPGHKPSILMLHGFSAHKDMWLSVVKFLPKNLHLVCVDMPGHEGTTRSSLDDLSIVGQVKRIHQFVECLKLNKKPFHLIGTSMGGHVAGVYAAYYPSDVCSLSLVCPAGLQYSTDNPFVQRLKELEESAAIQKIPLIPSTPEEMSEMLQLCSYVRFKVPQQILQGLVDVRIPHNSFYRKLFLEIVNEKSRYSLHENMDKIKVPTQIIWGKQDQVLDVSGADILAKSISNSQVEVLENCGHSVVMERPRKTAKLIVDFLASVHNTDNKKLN

[3] = target: T2, Monoacylglycerol lipase ABHD6
Mus musculus [4] = experiment: In vivo inhibition of ABHD6 in C57Bl/6 mouse liver at 1 mg/kg, ip after 4 hrs by HT-10-labelled gel-based competitive ABPP assay; type: functional, organism-based; set-up: dose 1 mg/kg
How it was run: (§1)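 C57Bl/6 mice dosed i.p. at 0.1, 0.5 or 1 mg kg⁻¹ in 18:1:1 saline/ethanol/PEG40 (ethoxylated castor oil), 10 μL g⁻¹. Killed after 4 hr under isoflurane by cervical dislocation. Brain and liver membrane fractions (100,000 × g) labelled with FP-rhodamine or HT-01 (1 μM, 30 min, 37 °C), then SDS-PAGE and in-gel fluorescence scanning. Liver ABHD6 read from HT-01 gels.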

Mus musculus [5] = experiment: In vivo inhibition of ABHD6 in C57Bl/6 mouse brain at 1 mg/kg, ip after 4 hrs by HT-10-labelled gel-based competitive ABPP assay; type: functional, organism-based; set-up: dose 1 mg/kg
How it was run: as §1

Mus musculus [6] = experiment: In vivo inhibition of ABHD6 in C57Bl/6 mouse liver at 5 to 10 mg/kg, ip after 4 hrs by FP-rhodamine/HT-10-labelled gel-based competitive assay; type: functional, organism-based
How it was run: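 C57Bl/6 mice dosed i.p. at 1–40 mg kg⁻¹ in 18:1:1 saline/ethanol/PEG40, 10 μL g⁻¹, for 4 hr, then killed. Brain and liver membrane proteomes labelled with FP-rhodamine or HT-01 (1 μM, 30 min, 37 °C) and resolved by SDS-PAGE with in-gel fluorescence scanning.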

Mus musculus [7] = experiment: In vivo inhibition of carboxylesterase-1 in C57Bl/6 mouse liver at 40 mg/kg, po after 4 hrs by FP-rhodamine-labelled gel-based competitive ABPP assay; type: functional, organism-based; set-up: dose 40 mg/kg
[8] = target: T2, Monoacylglycerol lipase ABHD6; experiment: Inhibition of ABHD6 in FP-rhodamine-labelled mouse brain membrane preincubated for 30 mins followed by FP-rhodamine labelling measured after 30 mins by gel-based competitive ABPP assay
Mus musculus [9] = experiment: In vivo inhibition of ABHD6 in C57Bl/6 mouse liver at 10 to 40 mg/kg, po after 4 hrs by FP-rhodamine/HT-10-labelled gel-based competitive assay; type: functional, organism-based
Mus musculus [10] = experiment: In vivo inhibition of ABHD6 in C57Bl/6 mouse brain at 20 mg/kg, ip after 4 hrs by FP-rhodamine/HT-10-labelled gel-based competitive assay; conditions: C57Bl/6, Brain
Mus musculus [11] = experiment: In vivo inhibition of FAAH in C57Bl/6 mouse liver and bain at 0.1 to 1 mg/kg, ip after 4 hrs by FP-rhodamine-labelled gel-based competitive ABPP assay; type: functional, organism-based
How it was run: as §1

Mus musculus [12] = experiment: In vivo inhibition of DDH2 in C57Bl/6 mouse liver and bain at 0.1 to 1 mg/kg, ip after 4 hrs by FP-rhodamine-labelled gel-based competitive ABPP assay; type: functional, organism-based
How it was run: as §1

Mus musculus [13] = experiment: In vivo inhibition of DAGLbeta in C57Bl/6 mouse liver and bain at 0.1 to 1 mg/kg, ip after 4 hrs by FP-rhodamine-labelled gel-based competitive ABPP assay; type: functional, organism-based
How it was run: as §1

Mus musculus [14] = experiment: In vivo inhibition of ABHD6 in C57Bl/6 mouse brain at 0.1 to 1 mg/kg, ip after 4 hrs by HT-10-labelled gel-based competitive ABPP assay; type: functional, organism-based
How it was run: as §1

Mus musculus [15] = experiment: In vivo inhibition of PLA2G7 in C57Bl/6 mouse liver and bain at 0.1 to 1 mg/kg, ip after 4 hrs by FP-rhodamine-labelled gel-based competitive ABPP assay; type: functional, organism-based
How it was run: as §1

Mus musculus [16] = experiment: In vivo inhibition of MGLL in C57Bl/6 mouse liver and bain at 0.1 to 1 mg/kg, ip after 4 hrs by FP-rhodamine-labelled gel-based competitive ABPP assay; type: functional, organism-based
How it was run: as §1

Structure (SMILES): O=C(N1CCCCC1c1ccccc1)n1cc(-c2ccc(-c3cccc(CO)c3)cc2)nn1 (racemic)
- inhibition [1]: Active
- IC50 ([2]; hek-293t): 15.1 nM
- IC50 [3]: 0.24 nM
- inhibition (Mus musculus [4]): Active
- inhibition (Mus musculus [5]): Active

Structure (SMILES): O=C(c1cccc(-c2ccc(-c3cn(C(=O)N4CCCCC4c4ccccc4)nn3)cc2)c1)N1CCCCC1 (racemic)
- inhibition (Mus musculus [6]): Active
- inhibition (Mus musculus [7]): Active
- IC50 [2]: 13.6 nM
- IC50 [8]: 1.3 nM
- inhibition (Mus musculus [9]): Active
- inhibition in vivo at 20 mg/kg (Mus musculus [10]): > 70%

Structure (SMILES): O=C(O)c1cccc(-c2ccc(-c3cn(C(=O)N4CCCCC4Cc4ccccc4)nn3)cc2)c1 (racemic)
- inhibition (Mus musculus [11]): inactive
- inhibition (Mus musculus [12]): inactive
- inhibition (Mus musculus [13]): inactive
- inhibition [1]: Active
- inhibition (Mus musculus [14]): inactive
- inhibition (Mus musculus [4]): Active
- inhibition (Mus musculus [15]): inactive
- inhibition (Mus musculus [16]): inactive
